Drawing on ChEMBL document CHEMBL1134324, “Chemosensitization of a multidrug-resistant Leishmania tropica line by new sesquiterpenes from Maytenus magellanica and Maytenus chubutensis” (J Med Chem, 2001), this text covers inhibition for 14 molecules.

What all share (assay type): functional
The subject of assay [1] is Leishmania tropica. Kind of assay: Growth inhibition of MDR (DNM-R150) L. Tropica line at 15 uM concentration. The procedure, abridged:
(§1)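 Daunomycin-resistant (DNM-R150) promastigotes, log phase, 3 × 10⁵ cells per well, co-exposed to 150 μM DNM plus sesquiterpene (DMSO stock diluted in medium; final DMSO ≤0.3%). Incubated 72 h at 28 °C in RPMI 1640-modified medium with 20% heat-inactivated FBS. MTT added for 4 h, formazan dissolved in 20% SDS, A540 read. %GI calculated relative to control cells given the same DNM without modulator.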

The subject of assay [2] is Leishmania tropica. As to the kind of experiment: Growth inhibition of MDR (DNM-R150) L. Tropica line at 30 uM concentration. The procedure, abridged:
as §1

The test system of assay [3] is Leishmania tropica. As to the kind of experiment: Growth inhibition of MDR (DNM-R150) L. Tropica line at 7.5 uM concentration. The procedure, abridged: as §1
The subject of assay [4] is Leishmania tropica. As to the kind of experiment: Growth inhibition of wild type L. Tropica parasite at 15 uM concentration. The procedure, abridged: (§2)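 Intrinsic toxicity assay on wild-type LRC clone promastigotes, log phase, 3 × 10⁵ cells per well, exposed to sesquiterpene without DNM (DMSO stock diluted in medium; final DMSO ≤0.3%). Incubated 72 h at 28 °C in RPMI 1640-modified medium with 20% FBS. Viability read by MTT (4 h, SDS solubilization, 540 nm). Survival is absorbance ratio to untreated control, expressed as %GI.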

Assay [5] relates to Leishmania tropica. Kind of assay: Growth inhibition of wild type L. Tropica parasite at 30 uM concentration. The procedure, abridged: as §2
Assay [6] deals with Leishmania tropica. As to the kind of experiment: Growth inhibition of wild type L. Tropica parasite at 7.5 uM concentration. The procedure, abridged:
as §2

Each structure is given as a SMILES string.

In the case of `CC(=O)O[C@@H]1C2[C@H](OC(C)=O)[C@H](OC(=O)c3ccccc3)[C@]3(C)[C@@H](OC(=O)c4ccccc4)[C@H](OC(=O)c4ccccc4)C[C@](C)(O)C13OC2(C)C` (some centres undefined), the inhibition in the assay on Leishmania tropica [1] is 82.2%; in the assay on Leishmania tropica [2], 92%; in the assay on Leishmania tropica [3] it was 60.3%; with Leishmania tropica [4], 19.7%; in the assay with Leishmania tropica [5], 16.2%; in the assay with Leishmania tropica [6], 9.7%.

Turning to `CC(=O)O[C@H]1[C@H](O)[C@@H](C)C23OC(C)(C)C(C[C@H](OC(=O)c4ccccc4)[C@]2(C)[C@H]1OC(=O)c1ccccc1)[C@H]3OC(C)=O` (some centres undefined), the inhibition in the assay with Leishmania tropica [1] was determined as 54%; in the assay with Leishmania tropica [2], 77.5%; with Leishmania tropica [3] it was 32%; in the assay on Leishmania tropica [4], 3.5%; in the assay with Leishmania tropica [5] it was 11.7%; in the assay on Leishmania tropica [6], 0%.

On to `CC(=O)O[C@@H]1[C@H](OC(=O)c2ccccc2)[C@@]2(C)[C@@H](OC(=O)/C=C/c3ccccc3)C[C@H]3[C@@H](OC(C)=O)[C@]2(OC3(C)C)[C@@](C)(O)[C@H]1OC(=O)c1cccnc1`, for which the inhibition with Leishmania tropica [1] is 13.5%; with Leishmania tropica [2] it was 45%; in the assay with Leishmania tropica [3], 7.3%; in the assay on Leishmania tropica [4], 1.5%; in the assay with Leishmania tropica [5], 1.9%; in the assay on Leishmania tropica [6], 1.5%.

For `CC(=O)O[C@@H]1[C@H](OC(=O)c2ccccc2)[C@@]2(C)[C@@H](OC(=O)c3ccccc3)CC3[C@@H](OC(C)=O)C2(OC3(C)C)[C@@](C)(O)[C@H]1OC(=O)c1cccnc1` (some centres undefined), the inhibition in the assay on Leishmania tropica [1] worked out at 30.7%; in the assay with Leishmania tropica [2], 69.5%; in the assay on Leishmania tropica [3], 10%; with Leishmania tropica [4], 0.7%; with Leishmania tropica [5] it was 3.7%; in the assay with Leishmania tropica [6], 2.2%.

As to `CC(=O)O[C@@H]1[C@H](OC(=O)/C=C/c2ccccc2)[C@@]2(C)[C@@H](OC(=O)c3ccccc3)CC3CC2(OC3(C)C)[C@@](C)(O)[C@H]1OC(=O)c1cccnc1` (some centres undefined), the inhibition in the assay on Leishmania tropica [1] came to 90.3%; in the assay with Leishmania tropica [2] it was 94.7%; with Leishmania tropica [3], 82%; in the assay with Leishmania tropica [4] it was 3.7%; in the assay with Leishmania tropica [5], 7.5%; with Leishmania tropica [6], 2.5%.

Consider `CC(=O)O[C@@H]1[C@H](OC(=O)c2cccnc2)[C@@]2(C)[C@@H](OC(=O)c3ccccc3)[C@@H](OC(C)=O)C3CC2(OC3(C)C)[C@@](C)(O)[C@H]1OC(=O)c1ccccc1` (some centres undefined), for which the inhibition in the assay with Leishmania tropica [1] was determined as 44%; in the assay on Leishmania tropica [2], 69.7%; with Leishmania tropica [3], 21.4%; in the assay with Leishmania tropica [4] it was 12.9%; in the assay with Leishmania tropica [5], 19.7%; in the assay on Leishmania tropica [6], 0%.

`CC(=O)O[C@H]1C[C@](C)(O)C23CC(C[C@H](OC(=O)c4ccccc4)[C@]2(C)[C@H]1OC(=O)c1ccccc1)C(C)(C)O3` (some centres undefined): the inhibition in the assay with Leishmania tropica [1] came to 89.7%; in the assay with Leishmania tropica [2] it was 94%; in the assay with Leishmania tropica [3] it was 82%; with Leishmania tropica [4], 4.1%; with Leishmania tropica [5], 13.3%; with Leishmania tropica [6], 5.3%.

Regarding `CC(=O)OC[C@]12[C@@H](OC(=O)c3ccccc3)CC3[C@@H](OC(=O)c4ccccc4)C1(OC3(C)C)[C@@](C)(O)C[C@@H](OC(=O)c1cccnc1)[C@@H]2OC(C)=O` (some centres undefined), the inhibition in the assay on Leishmania tropica [1] was 91.3%; in the assay with Leishmania tropica [2] it was 94.8%; in the assay on Leishmania tropica [3] it was 80.7%; with Leishmania tropica [4] it was 25.8%; in the assay on Leishmania tropica [5], 45%; in the assay on Leishmania tropica [6], 8.2%.

`CC(=O)O[C@@H]1C2[C@H](OC(C)=O)[C@H](OC(=O)c3ccccc3)[C@]3(C)[C@@H](OC(=O)c4ccccc4)[C@H](OC(=O)c4cccnc4)C[C@@H](C)C13OC2(C)C` (some centres undefined): the inhibition in the assay with Leishmania tropica [1] was determined as 79.3%; in the assay on Leishmania tropica [2], 94.5%; in the assay on Leishmania tropica [3], 42.2%; with Leishmania tropica [4], 13%; in the assay with Leishmania tropica [5], 13.3%; in the assay on Leishmania tropica [6] it was 1.7%.

Take `CC(=O)O[C@@H]1[C@H](OC(=O)c2ccccc2)[C@@]2(C)[C@@H](OC(=O)c3ccccc3)[C@@H](OC(C)=O)C3CC2(OC3(C)C)[C@@](C)(O)[C@H]1OC(C)=O` (some centres undefined): the inhibition with Leishmania tropica [1] is 65%; in the assay with Leishmania tropica [2], 90%; in the assay with Leishmania tropica [3] it was 39%; in the assay on Leishmania tropica [4], 14.4%; in the assay with Leishmania tropica [5] it was 23%; with Leishmania tropica [6], 1.7%.

Turning to `CC(=O)O[C@H]1C[C@](C)(O)C23CC(C[C@H](OC(=O)/C=C/c4ccccc4)[C@]2(C)[C@H]1OC(=O)c1ccccc1)C(C)(C)O3` (some centres undefined), the inhibition in the assay on Leishmania tropica [1] amounted to 92.8%; in the assay with Leishmania tropica [2], 94.3%; with Leishmania tropica [3], 88.2%; with Leishmania tropica [4], 7.3%; in the assay on Leishmania tropica [5] it was 7.5%; in the assay with Leishmania tropica [6], 0%.

With `CC(=O)O[C@@H]1[C@H](OC(=O)c2ccccc2)[C@@]2(C)[C@@H](OC(=O)c3ccccc3)[C@@H](OC(=O)c3ccccc3)C3CC2(OC3(C)C)[C@@](C)(O)[C@H]1OC(C)=O` (some centres undefined), the inhibition in the assay on Leishmania tropica [1] stood at 79%; in the assay on Leishmania tropica [2], 93%; in the assay with Leishmania tropica [3], 48.7%; with Leishmania tropica [4] it was 15.8%; with Leishmania tropica [5] it was 20.5%; with Leishmania tropica [6] it was 0.5%.

Take `CC(=O)OC[C@]12[C@@H](OC(=O)c3ccccc3)CC3[C@@H](OC(=O)c4ccccc4)C1(OC3(C)C)[C@H](C)C[C@@H](OC(=O)c1cccnc1)[C@@H]2OC(C)=O` (some centres undefined): the inhibition in the assay on Leishmania tropica [1] was found to be 87.9%; in the assay on Leishmania tropica [2], 93.7%; in the assay on Leishmania tropica [3], 83.7%; in the assay with Leishmania tropica [4] it was 27.5%; in the assay with Leishmania tropica [5], 35%; in the assay with Leishmania tropica [6], 11.5%.

In the case of `CC(=O)O[C@@H]1[C@H](OC(=O)c2cccnc2)[C@@]2(C)[C@@H](OC(=O)c3ccccc3)[C@@H](OC(=O)c3ccccc3)C3CC2(OC3(C)C)[C@@](C)(O)[C@H]1OC(C)=O` (some centres undefined), the inhibition in the assay with Leishmania tropica [1] was determined as 54%; with Leishmania tropica [2] it was 89%; with Leishmania tropica [3], 23.9%; in the assay with Leishmania tropica [4], 6%; in the assay on Leishmania tropica [5] it was 11%; with Leishmania tropica [6], 0.5%.

What is called inhibition is the relative decrease from the control value, in per cent. Higher therefore signals strong suppression.
